ChEMBL document CHEMBL2331240, “Focused library development of 2-phenylacrylamides as broad spectrum cytotoxic agents” (2013)
Active and inactive are the calls of the source. The calls are words filed in the database; no cut-off is given here.

Tests used:
[1] = test system: DU-145; assay: Cytotoxicity against human DU145 cells assessed as growth inhibition at 25 uM measured after 72 hrs by MTT assay; type: functional, cell-based
How it was run: (§1)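 Log-phase cells were plated in duplicate at 2500–4000 cells/well in DMEM with 10% FBS, glutamine and antibiotics, at 37 °C under 5% CO2. Drug was added 24 h after plating from a 40 mM DMSO stock, to a final 25 μM. After 72 h exposure, MTT was read at 540 nm and % growth inhibition was calculated, with 100% meaning total growth inhibition.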

[2] = test system: A2780; assay: Cytotoxicity against human A2780 cells assessed as growth inhibition at 25 uM measured after 72 hrs by MTT assay; type: functional; how it was run: as §1
[3] = test system: A-431; assay: Cytotoxicity against human A431 cells assessed as growth inhibition at 25 uM measured after 72 hrs by MTT assay; type: functional, cell-based; how it was run: as §1
[4] = test system: MCF7; assay: Cytotoxicity against human MCF7 cells assessed as growth inhibition at 25 uM measured after 72 hrs by MTT assay; type: functional; details: for inhibition of growth at 25 µM: MCF7, 72 h, read-out: GI; how it was run: as §1
[5] = test system: HT-29; assay: Cytotoxicity against human HT-29 cells assessed as growth inhibition at 25 uM measured after 72 hrs by MTT assay; type: functional, cell-based; how it was run: as §1
[6] = test system: NCI-H460; assay: Cytotoxicity against human H460 cells assessed as growth inhibition at 25 uM measured after 72 hrs by MTT assay; type: functional, cell-based; how it was run: as §1
[7] = (§2) Cytotoxicity against human BE(2)-C cells assessed as growth inhibition at 25 uM measured after 72 hrs by MTT assay; type: functional; details: read-out: GI; how it was run: as §1
[8] = test system: SMA; assay: Cytotoxicity against mouse SMA cells assessed as growth inhibition at 25 uM measured after 72 hrs by MTT assay
[9] = test system: MIA; assay: (§3) Cytotoxicity against human MIA cells assessed as growth inhibition at 25 uM measured after 72 hrs by MTT assay; type: functional; how it was run: as §1
[10] = test system: SW480; assay: Cytotoxicity against human SW480 cells assessed as growth inhibition at 25 uM measured after 72 hrs by MTT assay; type: functional; details: for inhibition of growth at 25 µM: SW480, 72 h, read-out: GI; how it was run: as §1
[11] = test system: SJ-G2; assay: Cytotoxicity against human SJ-G2 cells assessed as growth inhibition at 25 uM measured after 72 hrs by MTT assay; type: functional, cell-based; how it was run: as §1
[12] = test system: BE(2)-C; assay: as §2; type: functional; how it was run: as §1
[13] = as §3; type: functional; details: read-out: GI; how it was run: as §1
[14] = test system: HT-29; assay: Cytotoxicity against human HT-29 cells assessed as growth inhibition at 100 uM measured after 72 hrs by MTT assay; type: functional; details: HT-29, 72 h, read-out: GI
[15] = test system: A-431; assay: Cytotoxicity against human A431 cells assessed as growth inhibition at 100 uM measured after 72 hrs by MTT assay; type: functional; details: A-431, 72 h, read-out: GI
[16] = test system: HT-29; assay: Cytotoxicity against human HT-29 cells assessed as growth inhibition measured after 72 hrs by MTT assay; type: functional; details: HT-29, 72 h
How it was run: (§4)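 Cells in log phase were seeded in duplicate at 2500–4000 cells/well in supplemented DMEM (37 °C, 5% CO2). Drug from a 40 mM DMSO stock was added on day 0, 24 h post-plating. Read-out was MTT absorbance at 540 nm after 72 h.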

[17] = Cytotoxicity against human H460 cells assessed as growth inhibition at 100 uM measured after 72 hrs by MTT assay; type: functional; details: NCI-H460, 72 h, read-out: GI
[18] = Cytotoxicity against human MIA cells assessed as growth inhibition at 100 uM measured after 72 hrs by MTT assay; type: functional; details: read-out: GI
[19] = test system: DU-145; assay: Cytotoxicity against human DU145 cells assessed as growth inhibition measured after 72 hrs by MTT assay; type: functional; details: DU-145, 72 h; how it was run: as §4
[20] = test system: A-431; assay: Cytotoxicity against human A431 cells assessed as growth inhibition measured after 72 hrs by MTT assay; type: functional; details: A-431, 72 h; how it was run: as §4
[21] = Cytotoxicity against human SJ-G2 cells assessed as growth inhibition at 100 uM measured after 72 hrs by MTT assay; type: functional; details: SJ-G2, 72 h, read-out: GI
[22] = Cytotoxicity against human MIA cells assessed as growth inhibition measured after 72 hrs by MTT assay; type: functional; how it was run: as §4
[23] = Cytotoxicity against human SJ-G2 cells assessed as growth inhibition measured after 72 hrs by MTT assay; type: functional; details: SJ-G2, 72 h; how it was run: as §4
[24] = Cytotoxicity against human H460 cells assessed as growth inhibition measured after 72 hrs by MTT assay; type: functional; details: NCI-H460, 72 h; how it was run: as §4
[25] = test system: A2780; assay: Cytotoxicity against human A2780 cells assessed as growth inhibition measured after 72 hrs by MTT assay; type: functional; details: A2780, 72 h; how it was run: as §4
[26] = Cytotoxicity against mouse SMA cells assessed as growth inhibition measured after 72 hrs by MTT assay
[27] = test system: SW480; assay: Cytotoxicity against human SW480 cells assessed as growth inhibition at 100 uM measured after 72 hrs by MTT assay; type: functional; details: SW480, 72 h, read-out: GI
[28] = Cytotoxicity against human BE(2)-C cells assessed as growth inhibition at 100 uM measured after 72 hrs by MTT assay; type: functional; details: read-out: GI
[29] = test system: MCF7; assay: Cytotoxicity against human MCF7 cells assessed as growth inhibition measured after 72 hrs by MTT assay; type: functional; details: MCF7, 72 h; how it was run: as §4
[30] = test system: SW480; assay: Cytotoxicity against human SW480 cells assessed as growth inhibition measured after 72 hrs by MTT assay; type: functional; details: SW480, 72 h; how it was run: as §4
[31] = test system: DU-145; assay: Cytotoxicity against human DU145 cells assessed as growth inhibition at 100 uM measured after 72 hrs by MTT assay; type: functional; details: DU-145, 72 h, read-out: GI
[32] = Cytotoxicity against human BE(2)-C cells assessed as growth inhibition measured after 72 hrs by MTT assay; type: functional; how it was run: as §4
[33] = test system: MCF7; assay: Cytotoxicity against human MCF7 cells assessed as growth inhibition at 100 uM measured after 72 hrs by MTT assay; type: functional; details: MCF7, 72 h, read-out: GI
[34] = test system: A2780; assay: Cytotoxicity against human A2780 cells assessed as growth inhibition at 100 uM measured after 72 hrs by MTT assay; type: functional; details: A2780, 72 h, read-out: GI
[35] = Cytotoxicity against mouse SMA cells assessed as growth inhibition at 100 uM measured after 72 hrs by MTT assay; details: read-out: GI

## N#C/C(=C\c1ccc(Cl)c(Cl)c1)C(=O)c1c[nH]c2ccccc12
[1]
  growth inhibition (GI): inactive
[2]; A2780, 72 h, read-out: GI
  inhibition of growth at 25 µM: 32%
[3]
  growth inhibition (GI): inactive
[4]
  inhibition of growth at 25 µM: 42%
[5]
  growth inhibition (GI): inactive
[6]
  growth inhibition (GI): inactive
[7]
  inhibition of growth at 25 µM: 33%
[8]
  growth inhibition (GI): inactive
[9]
  growth inhibition (GI): inactive
[10]
  inhibition of growth at 25 µM: 33%
[11]
  growth inhibition (GI): inactive

## N#C/C(=C\c1c[nH]c2ccccc12)C(=O)c1ccc[nH]1
[1]
  growth inhibition (GI): inactive
[2]
  growth inhibition (GI): inactive
[3]
  growth inhibition (GI): inactive
[4]
  inhibition of growth at 25 µM: 56%
[5]
  growth inhibition (GI): inactive
[6]
  growth inhibition (GI): inactive
[7]
  inhibition of growth at 25 µM: 49%
[8]
  growth inhibition (GI): inactive
[9]
  growth inhibition (GI): inactive
[10]
  inhibition of growth at 25 µM: 43%
[11]
  growth inhibition (GI): inactive

## COc1ccc(CNC(=O)/C(C#N)=C/c2cc3ccccc3o2)cc1
[1]
  growth inhibition (GI): inactive
[2]
  growth inhibition (GI): inactive
[3]
  growth inhibition (GI): inactive
[4]
  inhibition of growth at 25 µM: 40%
[5]
  growth inhibition (GI): inactive
[6]
  growth inhibition (GI): inactive
[12]
  growth inhibition (GI): inactive
[8]
  growth inhibition (GI): inactive
[13]
  inhibition of growth at 25 µM: 34%
[10]
  growth inhibition (GI): inactive
[11]
  growth inhibition (GI): inactive

## N#C/C(=C\c1ccc(Cl)cc1)C(=O)c1ccc[nH]1
[14]
  inhibition of growth at 100 µM: 31%
[15]
  inhibition of growth at 100 µM: 31%
[16]
  GI50: 36 µM
[17]
  inhibition of growth at 100 µM: 31%
[18]
  inhibition of growth at 100 µM: 31%
[19]
  GI50: 61 µM
[20]
  GI50: 52 µM
[21]
  inhibition of growth at 100 µM: 31%
[22]
  GI50: 48 µM
[23]
  GI50: 37 µM
[24]
  GI50: 43 µM
[25]
  GI50: 35 µM
[26]
  GI50: 38 µM
[27]
  inhibition of growth at 100 µM: 31%
[28]
  inhibition of growth at 100 µM: 31%
[29]
  GI50: 27 µM
[30]
  GI50: 34 µM
[31]
  inhibition of growth at 100 µM: 31%
[32]
  GI50: 34 µM
[33]
  inhibition of growth at 100 µM: 31%
[34]
  inhibition of growth at 100 µM: 31%
[35]
  inhibition of growth at 100 µM: 31%

## Cc1ccc(/C=C(\C#N)C(=O)c2ccc[nH]2)cc1
[1]
  growth inhibition (GI): inactive
[2]
  growth inhibition (GI): inactive
[3]
  growth inhibition (GI): inactive
[4]
  growth inhibition (GI): inactive
[5]
  growth inhibition (GI): inactive
[6]
  growth inhibition (GI): inactive
[12]
  growth inhibition (GI): inactive
[8]
  growth inhibition (GI): inactive
[9]
  growth inhibition (GI): inactive
[10]
  growth inhibition (GI): inactive
[11]
  growth inhibition (GI): inactive

## N#C/C(=C\c1ccc([N+](=O)[O-])cc1)C(=O)c1ccc[nH]1
[1]
  growth inhibition (GI): inactive
[2]
  growth inhibition (GI): inactive
[3]
  growth inhibition (GI): inactive
[4]
  growth inhibition (GI): inactive
[5]
  growth inhibition (GI): inactive
[6]
  growth inhibition (GI): inactive
[12]
  growth inhibition (GI): inactive
[8]
  growth inhibition (GI): inactive
[9]
  growth inhibition (GI): inactive
[10]
  growth inhibition (GI): inactive
[11]
  growth inhibition (GI): inactive

## N#C/C(=C\c1ccc(O)cc1)C(=O)c1c[nH]c2ccccc12
[1]
  growth inhibition (GI): inactive
[2]
  growth inhibition (GI): inactive
[3]
  growth inhibition (GI): inactive
[4]
  growth inhibition (GI): inactive
[5]
  growth inhibition (GI): inactive
[6]
  growth inhibition (GI): inactive
[12]
  growth inhibition (GI): inactive
[8]
  growth inhibition (GI): inactive
[9]
  growth inhibition (GI): inactive
[10]
  growth inhibition (GI): inactive
[11]
  growth inhibition (GI): inactive
